From ChEMBL document CHEMBL4145462, “Nitrogen-containing ecdysteroid derivatives vs. multi-drug resistance in cancer: Preparation and antitumor activity of oximes, oxime ethers and a lactam” (Eur J Med Chem, 2018)

Assays:
[1] = Synergistic cytotoxicity against mouse L5178 cells assessed as combination index at ED50 using 37.5:1 test compound to doxorubicin ratio after 48 hrs by MTT-based checkerboard microplate method; format: functional
Outline: (§1)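 Checkerboard microplate combinations of compound with doxorubicin at constant molar ratios. 5 × 10^4 cells/well in McCoy's 5A, 48 h at 37°C, 5% CO2. MTT added to 0.5 mg/mL final for 4 h, SDS/HCl overnight, OD read at 540 and 630 nm. Combination indices derived per ratio for 50%, 75% and 90% growth inhibition by median-effect analysis.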

[2] = Synergistic cytotoxicity against mouse L5178 cells expressing human ABCB1 assessed as combination index at ED50 using 7.5:1 test compound to doxorubicin ratio after 48 hrs by MTT-based checkerboard microplate method; format: functional; outline: as §1
[3] = Synergistic cytotoxicity against mouse L5178 cells expressing human ABCB1 assessed as combination index at ED50 using 15:1 test compound to doxorubicin ratio after 48 hrs by MTT-based checkerboard microplate method; format: functional; outline: as §1
[4] = Synergistic cytotoxicity against mouse L5178 cells expressing human ABCB1 assessed as combination index at ED90 using 7.5:1 test compound to doxorubicin ratio after 48 hrs by MTT-based checkerboard microplate method; format: functional; outline: as §1
ABCB1 (P-glycoprotein) [5] = target: T1, ABCB1 (P-glycoprotein) (Homo sapiens, UniProt P08183); assay: Inhibition of human ABCB1 expressed in mouse L5178 cells assessed as increase in rhodamine-123 accumulation at 2 uM after 10 mins by flow cytometric analysis relative to control; format: cell-based; conditions: mouse L5178 cells expressing human ABCB1, probe rhodamine-123
Outline: (§2)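 Cells at 2 × 10^6/mL were preincubated 10 min with compound. Rhodamine 123 then added to 5.2 µM final, 20 min at 37 °C. Cells washed twice in PBS, resuspended and read by flow cytometry. Percent inhibition was scaled between MDR-cell accumulation (0%) and parental L5178 accumulation (100%). Controls: 100 nM tariquidar (positive) and 2% DMSO (negative).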

[6] = Synergistic cytotoxicity against mouse L5178 cells assessed as combination index at ED75 using 600:1 test compound to doxorubicin ratio after 48 hrs by MTT-based checkerboard microplate method; format: functional; outline: as §1
[7] = Synergistic cytotoxicity against mouse L5178 cells expressing human ABCB1 assessed as combination index at ED75 using 60:1 test compound to doxorubicin ratio after 48 hrs by MTT-based checkerboard microplate method; format: functional; outline: as §1
[8] = Synergistic cytotoxicity against mouse L5178 cells assessed as combination index at ED90 using 600:1 test compound to doxorubicin ratio after 48 hrs by MTT-based checkerboard microplate method; format: functional; outline: as §1
[9] = Synergistic cytotoxicity against mouse L5178 cells assessed as combination index at ED75 using 300:1 test compound to doxorubicin ratio after 48 hrs by MTT-based checkerboard microplate method; format: functional; outline: as §1
HeLa = assay: Antiproliferative activity against human HeLa cells after 72 hrs by MTT assay; format: functional, cell-based
Outline: (§3)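 Cells grown in MEM with 10% FCS, 1% non-essential amino acids and 1% penicillin-streptomycin. Seeded at 5000 cells/well, exposed to 0.1–30.0 µM compound for 72 h. MTT (5 mg/ml solution) was then added for 4 h, formazan dissolved in DMSO, and absorbance read at 545 nm. Cisplatin served as positive control. IC50 came from sigmoidal dose–response fits (log inhibitor vs normalized response, variable slope).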

[10] = Synergistic cytotoxicity against mouse L5178 cells assessed as combination index at ED75 using 150:1 test compound to doxorubicin ratio after 48 hrs by MTT-based checkerboard microplate method; format: functional; outline: as §1
[11] = Synergistic cytotoxicity against mouse L5178 cells expressing human ABCB1 assessed as combination index at ED50 using 60:1 test compound to doxorubicin ratio after 48 hrs by MTT-based checkerboard microplate method; format: functional; outline: as §1
[12] = Synergistic cytotoxicity against mouse L5178 cells assessed as combination index at ED90 using 75:1 test compound to doxorubicin ratio after 48 hrs by MTT-based checkerboard microplate method; format: functional; outline: as §1
[13] = Synergistic cytotoxicity against mouse L5178 cells assessed as combination index at ED50 using 150:1 test compound to doxorubicin ratio after 48 hrs by MTT-based checkerboard microplate method; format: functional; outline: as §1
[14] = Synergistic cytotoxicity against mouse L5178 cells expressing human ABCB1 assessed as combination index at ED90 using 60:1 test compound to doxorubicin ratio after 48 hrs by MTT-based checkerboard microplate method; format: functional; outline: as §1
[15] = Synergistic cytotoxicity against mouse L5178 cells assessed as combination index at ED90 using 150:1 test compound to doxorubicin ratio after 48 hrs by MTT-based checkerboard microplate method; format: functional; outline: as §1
[16] = Synergistic cytotoxicity against mouse L5178 cells assessed as combination index at ED50 using 300:1 test compound to doxorubicin ratio after 48 hrs by MTT-based checkerboard microplate method; format: functional; outline: as §1
[17] = Synergistic cytotoxicity against mouse L5178 cells assessed as combination index at ED90 using 37.5:1 test compound to doxorubicin ratio after 48 hrs by MTT-based checkerboard microplate method; format: functional; outline: as §1
[18] = Cytotoxicity against mouse L5178 cells after 48 hrs by MTT assay; format: functional, cell-based; conditions: L5178, 48 h
Outline: (§4)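 Parental mouse lymphoma L5178 and the MDR line made by pHa MDR1/A retrovirus transfection, selected with 60 µg/L colchicine. Grown in McCoy's 5A with horse serum at 37°C, 5% CO2. 5 x 10^4 cells/well, serial compound dilutions, 48 h. MTT added to 0.5 mg/mL final for 4 h, then 10% SDS in 0.01 M HCl overnight, OD read at 540 and 630 nm. IC50 taken as median cytotoxic activity (Dm) from control lanes of checkerboard plates, n=2.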

MCF7 = assay: Antiproliferative activity against human MCF7 cells after 72 hrs by MTT assay; format: functional, cell-based; conditions: MCF7, 72 h; outline: as §3
[19] = Synergistic cytotoxicity against mouse L5178 cells expressing human ABCB1 assessed as combination index at ED75 using 7.5:1 test compound to doxorubicin ratio after 48 hrs by MTT-based checkerboard microplate method; format: functional; outline: as §1
[20] = Synergistic cytotoxicity against mouse L5178 cells expressing human ABCB1 assessed as combination index at ED50 using 30:1 test compound to doxorubicin ratio after 48 hrs by MTT-based checkerboard microplate method; format: functional; outline: as §1
[21] = Synergistic cytotoxicity against mouse L5178 cells assessed as combination index at ED50 using 75:1 test compound to doxorubicin ratio after 48 hrs by MTT-based checkerboard microplate method; format: functional; outline: as §1
SiHa = assay: Antiproliferative activity against human SiHa cells after 72 hrs by MTT assay; format: functional, cell-based; outline: as §3
[22] = Cytotoxicity against mouse L5178 cells expressing human ABCB1 after 48 hrs by MTT assay; format: functional, cell-based; conditions: L5178, 48 h; outline: as §4
[23] = Synergistic cytotoxicity against mouse L5178 cells assessed as combination index at ED90 using 300:1 test compound to doxorubicin ratio after 48 hrs by MTT-based checkerboard microplate method; format: functional; outline: as §1
[24] = Synergistic cytotoxicity against mouse L5178 cells assessed as combination index at ED50 using 600:1 test compound to doxorubicin ratio after 48 hrs by MTT-based checkerboard microplate method; format: functional; outline: as §1
[25] = Synergistic cytotoxicity against mouse L5178 cells expressing human ABCB1 assessed as combination index at ED75 using 30:1 test compound to doxorubicin ratio after 48 hrs by MTT-based checkerboard microplate method; format: functional; outline: as §1
ABCB1 (P-glycoprotein) [26] = target: T1, ABCB1 (P-glycoprotein); assay: Inhibition of human ABCB1 expressed in mouse L5178 cells assessed as increase in rhodamine-123 accumulation at 20 uM after 10 mins by flow cytometric analysis relative to control; format: cell-based; conditions: mouse L5178 cells expressing human ABCB1, probe rhodamine-123; outline: as §2
[27] = Synergistic cytotoxicity against mouse L5178 cells expressing human ABCB1 assessed as combination index at ED90 using 30:1 test compound to doxorubicin ratio after 48 hrs by MTT-based checkerboard microplate method; format: functional; outline: as §1
[28] = Synergistic cytotoxicity against mouse L5178 cells expressing human ABCB1 assessed as combination index at ED90 using 15:1 test compound to doxorubicin ratio after 48 hrs by MTT-based checkerboard microplate method; format: functional; outline: as §1
[29] = Synergistic cytotoxicity against mouse L5178 cells assessed as combination index at ED75 using 75:1 test compound to doxorubicin ratio after 48 hrs by MTT-based checkerboard microplate method; format: functional; outline: as §1
[30] = Synergistic cytotoxicity against mouse L5178 cells assessed as combination index at ED75 using 37.5:1 test compound to doxorubicin ratio after 48 hrs by MTT-based checkerboard microplate method; format: functional; outline: as §1
[31] = Synergistic cytotoxicity against mouse L5178 cells expressing human ABCB1 assessed as combination index at ED75 using 15:1 test compound to doxorubicin ratio after 48 hrs by MTT-based checkerboard microplate method; format: functional; outline: as §1
MDA-MB-231 = assay: Antiproliferative activity against human MDA-MB-231 cells after 72 hrs by MTT assay; format: functional, cell-based; conditions: MDA-MB-231, 72 h; outline: as §3

T1 sequence (P08183 whole entry): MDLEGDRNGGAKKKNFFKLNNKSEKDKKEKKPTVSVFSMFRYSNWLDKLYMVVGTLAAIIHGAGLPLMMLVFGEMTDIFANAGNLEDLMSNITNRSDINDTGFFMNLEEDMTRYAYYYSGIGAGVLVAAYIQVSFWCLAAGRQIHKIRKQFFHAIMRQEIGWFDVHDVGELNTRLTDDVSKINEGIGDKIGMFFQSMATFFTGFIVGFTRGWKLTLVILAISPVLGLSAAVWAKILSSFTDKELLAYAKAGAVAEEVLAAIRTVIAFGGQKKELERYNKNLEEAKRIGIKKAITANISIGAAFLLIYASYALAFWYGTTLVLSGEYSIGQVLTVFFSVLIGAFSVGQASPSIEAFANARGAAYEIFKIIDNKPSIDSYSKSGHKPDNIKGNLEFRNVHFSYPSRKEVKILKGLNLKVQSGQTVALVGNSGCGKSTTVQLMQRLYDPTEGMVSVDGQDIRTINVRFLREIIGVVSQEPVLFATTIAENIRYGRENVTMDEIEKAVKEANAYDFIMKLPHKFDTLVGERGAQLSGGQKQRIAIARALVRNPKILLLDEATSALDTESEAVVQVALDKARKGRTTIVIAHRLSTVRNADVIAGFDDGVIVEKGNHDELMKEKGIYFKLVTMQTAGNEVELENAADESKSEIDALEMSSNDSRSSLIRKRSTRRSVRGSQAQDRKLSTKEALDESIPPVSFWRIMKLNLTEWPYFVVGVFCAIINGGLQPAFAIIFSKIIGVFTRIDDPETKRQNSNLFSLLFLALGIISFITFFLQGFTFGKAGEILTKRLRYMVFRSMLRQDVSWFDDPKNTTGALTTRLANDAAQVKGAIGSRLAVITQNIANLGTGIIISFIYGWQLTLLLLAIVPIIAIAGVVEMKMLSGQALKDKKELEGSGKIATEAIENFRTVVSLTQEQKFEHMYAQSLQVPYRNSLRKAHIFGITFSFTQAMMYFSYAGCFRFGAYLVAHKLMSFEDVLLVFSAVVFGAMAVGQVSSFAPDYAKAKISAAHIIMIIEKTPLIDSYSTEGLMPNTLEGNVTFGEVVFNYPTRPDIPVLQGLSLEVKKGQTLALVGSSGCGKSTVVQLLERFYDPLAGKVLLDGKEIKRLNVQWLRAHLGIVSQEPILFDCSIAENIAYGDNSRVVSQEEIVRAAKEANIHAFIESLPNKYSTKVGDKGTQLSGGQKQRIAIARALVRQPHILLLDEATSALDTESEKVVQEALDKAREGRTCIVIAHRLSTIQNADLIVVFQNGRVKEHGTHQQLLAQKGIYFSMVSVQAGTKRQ

Structure (SMILES) | CI [1] | CI [2] | CI [3] | CI [4] | inhibition at 10 min, 2 µM (ABCB1 (P-glycoprotein) [5]) [%] | CI [6] | CI [7] | CI [8] | CI [9] | IC50 (HeLa) [µM] | CI [10] | CI [11] | CI [12] | CI [13] | CI [14] | CI [15] | CI [16] | CI [17] | IC50 [18] [µM] | IC50 (MCF7) [µM] | other results
CO/N=C1\C=C2[C@H](CC[C@]3(C)[C@@H]([C@@]4(C)OC(C)(C)O[C@@H]4CCC(C)(C)O)CC[C@@]23O)[C@@]2(C)C[C@@H]3OC(C)(C)O[C@@H]3C[C@@H]12 | 1.19 | 0.19 | 0.17 | 0.16 | 2.25 | 0.9 | 0.39 | 0.91 | 0.8 | > 30 | 0.79 | 0.29 | 1.19 | 1.06 | 0.52 | 0.62 | 0.82 | 1.13 | 40.9 | > 30 | CI [19]: 0.17; CI [20]: 0.19; CI [21]: 0.99; IC50 (SiHa): > 30 µM; IC50 [22]: 55.1 µM; CI [23]: 0.83; CI [24]: 0.93; CI [25]: 0.21; inhibition at 10 min, 20 µM (ABCB1 (P-glycoprotein) [26]): 25.1%; CI [27]: 0.24; CI [28]: 0.16; CI [29]: 1.06; CI [30]: 1.14; CI [31]: 0.16; IC50 (MDA-MB-231): > 30 µM
CCO/N=C1\C=C2[C@H](CC[C@]3(C)[C@@H]([C@@]4(C)OC(C)(C)O[C@@H]4CCC(C)(C)O)CC[C@@]23O)[C@@]2(C)C[C@@H]3OC(C)(C)O[C@@H]3C[C@@H]12 | 0.55 | 0.18 | 0.57 | 0.12 | 17.5 | 0.95 | 0.35 | 0.89 | 1.08 | > 30 | 0.8 | 0.31 | 0.84 | 0.17 | 0.41 | 1.1 | 1.09 | 0.6 | 35 | 22.6 | CI [19]: 0.14; CI [20]: 0.2; CI [21]: 0.59; IC50 (SiHa): > 30 µM; IC50 [22]: 47 µM; CI [23]: 1.06; CI [24]: 1.02; CI [25]: 0.23; inhibition at 10 min, 20 µM (ABCB1 (P-glycoprotein) [26]): 78.8%; CI [27]: 0.26; CI [28]: 0.15; CI [29]: 0.7; CI [30]: 0.58; CI [31]: 0.16; IC50 (MDA-MB-231): > 30 µM
CC(C)(O)CC[C@H]1OC(C)(C)O[C@]1(C)[C@H]1CC=C2C3=CC(=O)N[C@@H]4C[C@H]5OC(C)(C)O[C@H]5C[C@]4(C)[C@H]3CC[C@@]21C | 0.57 | 0.24 | 0.2 | 0.1 | 1.16 | 0.63 | 0.17 | 0.67 | 0.46 | > 30 | 0.42 | 0.2 | 0.43 | 0.4 | 0.15 | 0.46 | 0.43 | 0.46 | 63.4 | > 30 | CI [19]: 0.15; CI [20]: 0.18; CI [21]: 0.62; IC50 (SiHa): > 30 µM; IC50 [22]: 72.4 µM; CI [23]: 0.5; CI [24]: 0.58; CI [25]: 0.13; inhibition at 10 min, 20 µM (ABCB1 (P-glycoprotein) [26]): 4.27%; CI [27]: 0.11; CI [28]: 0.09; CI [29]: 0.52; CI [30]: 0.51; CI [31]: 0.12; IC50 (MDA-MB-231): > 30 µM
